Among the data in ChEMBL document CHEMBL2401724, “Synthesis and structure--activity relationships of N²-alkylated quaternary β-carbolines as novel antitumor agents” (Eur J Med Chem, 2013) are IC50, inhibition in vivo and LD50 values, retold here.

The structures appear in SMILES notation. Some results are limits rather than exact numbers.

The subject of data set [1] is SK-OV-3. As to the kind of experiment: Cytotoxicity against human SKOV3 cells by MTT assay. Format: functional, cell-based. Summed up: (§1)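 Cell lines were cultured in 96-well microtitre plates at 37 °C in humidified 5% CO₂. Compounds were dissolved in DMSO, at ≤2% (v/v) final in the growth medium. Viability was read by MTT staining, expressed relative to untreated cells.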

Data set [2] has as its system BGC-823. In words: Cytotoxicity against human BGC823 cells by MTT assay. Format: functional, cell-based. In short, it runs like this:
as §1

The test system of data set [3] is HT-29. As to the kind of experiment: Cytotoxicity against human HT-29 cells by MTT assay. Format: functional, cell-based. Summed up: as §1
The nature of data set [4]: Cytotoxicity against human ECA109 cells by MTT assay. Format: functional, cell-based. The settings on record: ECa-109. Summed up:
as §1

Data set [5] has as its system CWR22R. In words: Cytotoxicity against human 22Rv1 cells by MTT assay. Format: functional, cell-based. In short, it runs like this:
as §1

Data set [6] concerns MCF7. In words: Cytotoxicity against human MCF7 cells by MTT assay. Format: functional, cell-based. In short, it runs like this: as §1
Data set [7] relates to 769-P. As to the kind of experiment: Cytotoxicity against human 769-P cells by MTT assay. Format: functional, cell-based. In short, it runs like this: as §1
For data set [8], the system named is A-375. As to the kind of experiment: Cytotoxicity against human A375 cells by MTT assay. Format: functional, cell-based. In short, it runs like this: as §1
The nature of data set [9]: Antitumor activity against mouse Sarcoma 180 cells allografted in mouse assessed as tumor growth inhibition at 2.5 mg/kg, ip qd administered for 7 days measured after 21 days relative to control. Format: functional. The following applies: Sarcoma-180, ip, route intraperitoneal, read-out: TGI. Summed up: (§2)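 Tumour cells (S180 sarcoma or Lewis lung) were first grown in mice for 7 days, then harvested. Viable cells (2 × 10⁶/mouse) were injected s.c. into the armpit. Groups of 10 female mice received the compound i.p. once daily for 7 consecutive days, starting 24 h after inoculation. Cyclophosphamide 30 mg/kg served as positive control and vehicle as negative control. Body weights were taken every 3 days. Mice were killed on day 21 post-inoculation, and tumours were excised and weighed to calculate the inhibition rate versus control.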

In data set [10] the test system is HepG2. As to the kind of experiment: Cytotoxicity against human HepG2 cells by MTT assay. Format: functional, cell-based. In short, it runs like this:
as §1

A short description of data set [11]: Cytotoxicity against mouse LLC cells by MTT assay. Format: functional, cell-based. The settings on record: Lewis lung carcinoma. In short, it runs like this: as §1
The nature of data set [12]: Acute toxicity in ip dosed C57BL/6 mouse after 14 days. Format: organism-based. The following applies: in vivo. In short, it runs like this:
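C57BL/6 mice (9–12 weeks, 18–22 g), single i.p. dose; watched continuously for 2 h, intermittently over 24 h, then occasionally to day 14 for behaviour, deaths and delayed effects. Survivors killed at day 14; heart, liver, kidneys inspected macroscopically, early deaths also examined. LD50 derived graphically.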

Data set [13] can be described thus: Antitumor activity against mouse Sarcoma 180 cells allografted in mouse assessed as tumor growth inhibition at 6 mg/kg, ip qd administered for 7 days measured after 21 days relative to control. Format: functional. The settings on record: Sarcoma-180, ip, route intraperitoneal, read-out: TGI. Summed up:
as §2

Data set [14] relates to Lewis lung carcinoma cell line. In words: Antitumor activity against mouse LLC cells allografted in mouse assessed as tumor growth inhibition at 0.5 mg/kg, ip qd administered for 7 days measured after 21 days relative to control. Format: functional. The settings on record: route intraperitoneal, read-out: TGI. Summed up:
as §2

Data set [15] is described as follows: Antitumor activity against mouse Sarcoma 180 cells allografted in mouse assessed as tumor growth inhibition at 0.5 mg/kg, ip qd administered for 7 days measured after 21 days relative to control. Format: functional. The following applies: Sarcoma-180, ip, route intraperitoneal, read-out: TGI. Summed up: as §2
For data set [16], the system named is Lewis lung carcinoma cell line. As to the kind of experiment: Antitumor activity against mouse LLC cells allografted in mouse assessed as tumor growth inhibition at 1.25 mg/kg, ip qd administered for 7 days measured after 21 days relative to control. Format: functional. The settings on record: route intraperitoneal, read-out: TGI. Summed up:
as §2

Data set [17] is described as follows: Antitumor activity against mouse Sarcoma 180 cells allografted in mouse assessed as tumor growth inhibition at 1.25 mg/kg, ip qd administered for 7 days measured after 21 days relative to control. Format: functional. The settings on record: Sarcoma-180, ip, route intraperitoneal, read-out: TGI. Summed up: as §2
Data set [18] is described as follows: Antitumor activity against mouse Sarcoma 180 cells allografted in mouse assessed as tumor growth inhibition at 4 mg/kg, ip qd administered for 7 days measured after 21 days relative to control. Format: functional. The settings on record: Sarcoma-180, ip, route intraperitoneal, read-out: TGI. In short, it runs like this:
as §2

For data set [19], the system named is LoVo. As to the kind of experiment: Cytotoxicity against human LoVo cells. Format: functional, cell-based.
In data set [20] the test system is Lewis lung carcinoma cell line. As to the kind of experiment: Antitumor activity against mouse LLC cells allografted in mouse assessed as tumor growth inhibition at 4 mg/kg, ip qd administered for 7 days measured after 21 days relative to control. Format: functional. The following applies: route intraperitoneal, read-out: TGI. Summed up: as §2
For data set [21], the system named is Lewis lung carcinoma cell line. In words: Antitumor activity against mouse LLC cells allografted in mouse assessed as tumor growth inhibition at 1.75 mg/kg, ip qd administered for 7 days measured after 21 days relative to control. Format: functional. The settings on record: route intraperitoneal, read-out: TGI. In short, it runs like this: as §2
The nature of data set [22]: Antitumor activity against mouse Sarcoma 180 cells allografted in mouse assessed as tumor growth inhibition at 1.75 mg/kg, ip qd administered for 7 days measured after 21 days relative to control. Format: functional. The settings on record: Sarcoma-180, ip, route intraperitoneal, read-out: TGI. In short, it runs like this:
as §2

In data set [23] the test system is Lewis lung carcinoma cell line. In words: Antitumor activity against mouse LLC cells allografted in mouse assessed as tumor growth inhibition at 30 mg/kg, ip qd administered for 7 days measured after 21 days relative to control. The settings on record: read-out: TGI.
The nature of data set [24]: Antitumor activity against mouse Sarcoma 180 cells allografted in mouse assessed as tumor growth inhibition at 30 mg/kg, ip qd administered for 7 days measured after 21 days relative to control. The following applies: Sarcoma-180, ip, read-out: TGI.

In the case of `Fc1ccc(C[n+]2ccc3c4ccccc4n(CCCc4ccccc4)c3c2)cc1.[Cl-]`, the IC50 in [1] was found to be 12.2 µM; in [2] it was 8.1 µM; in data set [3], 9.1 µM; in [4], 5.3 µM; in data set [5], 4.3 µM; in data set [6], 9.7 µM. For the same compound, the IC50 came to 14.3 µM in data set [7], 10.4 µM in [8], 10.4 µM in data set [10] and 8.1 µM in [11]. Moreover, in data set [9], the inhibition in vivo at 2.5 mg/kg was 51.5%. Moreover, the LD50 at 336 h in data set [12] was found to be 12.5 mg/kg.

Consider `Clc1cccc(C[n+]2ccc3c4ccccc4n(CCCc4ccccc4)c3c2)c1.[Br-]`, for which the IC50 in data set [1] is 13.8 µM; in data set [2], 9.8 µM; in data set [3], 16.5 µM; in data set [4], 7.9 µM; in data set [5] it was 9.7 µM; in [6], 14.3 µM. In addition, the IC50 in [7] stood at 21.9 µM; in [8] it was 24.6 µM; in data set [10] it was 19 µM; in data set [11], 6.5 µM. Moreover, in data set [13], the inhibition in vivo at 6 mg/kg was determined as 43.5%. The compound further yielded an LD50 at 336 h in data set [12] of 30 mg/kg.

As to `Cc1c2c(cc[n+]1Cc1ccccc1)c1ccccc1n2CCCc1ccccc1.[Br-]`, the half-inhibitory concentration (IC50) in data set [1] was found to be 7.6 µM; in data set [2], 6.9 µM; in data set [3] it was 14.6 µM; in [4], 6.8 µM; in data set [5], 1.8 µM; in [6], 7 µM. In addition, the IC50 in data set [7] is 5.3 µM; in data set [8], 8.5 µM; in data set [10], 5.8 µM; in data set [11], < 2 µM. Besides, the inhibition in vivo at 0.5 mg/kg in [14] is 33.1%; in data set [15] it was 51%. In data set [12], this compound gave an LD50 at 336 h of 2.5 mg/kg.

Take `COc1ccc(-c2c3c(cc[n+]2Cc2ccccc2)c2ccccc2n3CCCc2ccccc2)cc1.[Br-]`: the inhibition in vivo at 1.25 mg/kg in data set [16] turned out to be 23.9%; in data set [17], 41.4%. The IC50 in data set [1] turned out to be 5.2 µM; in data set [2], 3.2 µM; in data set [3] it was 2.4 µM; in [4], 12.3 µM; in data set [5] it was 1.8 µM; in [6], 2.2 µM. The IC50 in [7] was < 2 µM; in data set [8], < 2 µM; in [10], 3.3 µM; in data set [11], < 2 µM. Moreover, in data set [12], the LD50 at 336 h was 6.25 mg/kg.

Take `c1ccc(Cn2c3ccccc3c3cc[n+](Cc4ccccc4)cc32)cc1`: the IC50 worked out at 16.9 µM in [1]; 38.7 µM in data set [2]; 42.5 µM in data set [3]; 32.7 µM in data set [4]; 5.7 µM in [5]; 18.7 µM in data set [6]. For the same compound, the 50% inhibitory concentration (IC50) was 8.7 µM in [7]; 7.8 µM in data set [8]; 34.6 µM in data set [10]; < 2 µM in data set [11]; 20 µM in data set [19]. Also, the values for the inhibition in vivo at 4 mg/kg in [18] and in data set [20] were 45.9% and 48.5%, respectively.

`COc1ccc(Cn2c3ccccc3c3cc[n+](Cc4ccccc4)cc32)cc1.[Br-]`: the IC50 in data set [1] was found to be 19.9 µM; in data set [2], 17.8 µM; in [3], 19.2 µM; in data set [4], 54.3 µM; in [5], 4.8 µM; in data set [6] it was 18.7 µM. Also, the IC50 in data set [7] was 7.6 µM; in data set [8] it was 9.5 µM; in data set [10], 15.9 µM; in [11] it was 4.2 µM. Also, the LD50 at 336 h in data set [12] stood at 19.5 mg/kg.

`[Br-].c1ccc(CCCn2c3ccccc3c3cc[n+](Cc4ccccc4)cc32)cc1`: the IC50 in data set [1] is 4.4 µM; in [2], 8.5 µM; in data set [3] it was 7.6 µM; in [4], 11.7 µM; in data set [5] it was 3.2 µM; in data set [6], 14.4 µM. In addition, the IC50 came out at 4.9 µM in [7], 8.7 µM in data set [8], 7.9 µM in data set [10] and 3.9 µM in data set [11]. The inhibition in vivo at 1.75 mg/kg in [21] worked out at 59.2%; in data set [22], 62.1%. In data set [12], the LD50 at 336 h came to 8.9 mg/kg.

As for `O=P1(N(CCCl)CCCl)NCCCO1` (centres undefined) [CYCLOPHOSPHAMIDE ANHYDROUS], the inhibition in vivo at 30 mg/kg was 87.3% in [23] and 85.6% in data set [24].
